Substrate in this data set: N[C@@H](Cc1c[nH]c2ccccc12)C(=O)O
Kind of data set: Activity of human recombinant TDO expressed in Escherichia coli BL21 using L-tryptophan as substrate by measuring conversion of N-formylkynurenine into kynurenine per mg of protein after 30 mins by Michaelis-Menten steady state analysis. The method, boiled down:
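Crude extract of E. coli overexpressing recombinant human TDO (~3 μg total protein) was added to prewarmed mix: 50 mM phosphate pH 7.5, 20 mM ascorbate, 10 μM methylene blue, 500 IU/mL catalase and varied L-Trp. Run at 37 °C, stopped with TCA at 2 and 4 min, then 65 °C for 30 min. Kynurenine was read at 480 nm with Ehrlich's reagent against a kynurenine standard curve; rate taken from 2–4 min.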

Usually Km stands for the substrate concentration at which the rate is half of its maximum. In general, Vmax refers to the rate approached at saturating substrate.

B1: Tryptophan 2,3-dioxygenase (Homo sapiens), P48775 (protein)
chain: MSGCPFLGNNFGYTFKKLPVEGSEEDKSQTGVNRASKGGLIYGNYLHLEKVLNAQELQSETKGNKIHDEHLFIITHQAYELWFKQILWELDSVREIFQNGHVRDERNMLKVVSRMHRVSVILKLLVQQFSILETMTALDFNDFREYLSPASGFQSLQFRLLENKIGVLQNMRVPYNRRHYRDNFKGEENELLLKSEQEKTLLELVEAWLERTPGLEPHGFNFWGKLEKNITRGLEEEFIRIQAKEESEEKEEQVAEFQKQKEVLLSLFDEKRHEHLLSKGERRLSYRALQGALMIYFYREEPRFQVPFQLLTSLMDIDSLMTKWRYNHVCMVHRMLGSKAGTGGSSGYHYLRSTVSDRYKVFVDLFNLSTYLIPRHWIPKMNPTIHKFLYTAEYCDSSYFSSDESD
As for B1, the Km worked out at 167 µM and the Vmax was found to be 97 µM/s.

The record behind these values is ChEMBL document CHEMBL1811872, “Tryptophan 2,3-dioxygenase (TDO) inhibitors. 3-(2-(pyridyl)ethenyl)indoles as potential anticancer immunomodulators” (J Med Chem, 2011).
